Measured values published in ChEMBL document CHEMBL4138242, “Synthesis and antibacterial evaluation of novel cationic chalcone derivatives possessing broad spectrum antibacterial activity” (Eur J Med Chem, 2018).

Test system: Escherichia coli
Assay: Ratio of MIC for Escherichia coli ATCC 25922 after 20 passages to MIC for Escherichia coli ATCC 25922 before 20 passages
Assay type: functional, organism-based
Method in brief: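 The MIC was first measured by broth microdilution. Cells grown at MIC/2 were then carried into a fresh MIC assay after each 24 h, repeated over 20 serial passages. Norfloxacin (S. aureus) and colistin (E. coli) served as control antibiotics. Resistance was defined as a >4-fold rise over the original MIC.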

## COLISTIN
  Ratio: 32
